# Screening results as filed in PubChem BioAssay.
# A selection: hits, their analogues and other compounds. The true share with any hit is near 2.2%.
# TRAIL sens C8 – sensitizes caspase-8 expressing cells to TRAIL. 1% of 360,000 active. NB7+C8 cells + TRAIL, ATPlite viability luminescence. AID 624354. inhibition (viability loss, TRAIL sensitization), % at 10 µM;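 active means compounds causing at least 50% loss of cell viability in the single-dose screen, relative to plate controls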
# Wee1 stabilizer – inhibitors of human Wee1 degradation. HeLa Luc-Wee1K328M stability, luciferase luminescence; 100% = proteasome inhibitor MG132 effect. AID 1321. 1.2% of 220,000 active. reporter increase, % at 5 µM. P30291;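 active means activation above the mean of all tested compounds plus 3 SD, set per screening run, cut at about 8.8% in these data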;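 further: cells exposed to compound for 20 h before luminescence read; 0% = DMSO alone and 100% = MG132 at 30 µM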
# FLuc inh counter – Photinus pyralis luciferase inhibition counter-screen; 1.5% of 200,000 active; inhibition, % at 10 µM; AID 1006; ATPLite firefly luciferase biochemical luminescence, 10 min;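 active means inhibition above about 50% when tested at 10 µM, limit read from the data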
# Target sequence (P08659 whole entry, looked up): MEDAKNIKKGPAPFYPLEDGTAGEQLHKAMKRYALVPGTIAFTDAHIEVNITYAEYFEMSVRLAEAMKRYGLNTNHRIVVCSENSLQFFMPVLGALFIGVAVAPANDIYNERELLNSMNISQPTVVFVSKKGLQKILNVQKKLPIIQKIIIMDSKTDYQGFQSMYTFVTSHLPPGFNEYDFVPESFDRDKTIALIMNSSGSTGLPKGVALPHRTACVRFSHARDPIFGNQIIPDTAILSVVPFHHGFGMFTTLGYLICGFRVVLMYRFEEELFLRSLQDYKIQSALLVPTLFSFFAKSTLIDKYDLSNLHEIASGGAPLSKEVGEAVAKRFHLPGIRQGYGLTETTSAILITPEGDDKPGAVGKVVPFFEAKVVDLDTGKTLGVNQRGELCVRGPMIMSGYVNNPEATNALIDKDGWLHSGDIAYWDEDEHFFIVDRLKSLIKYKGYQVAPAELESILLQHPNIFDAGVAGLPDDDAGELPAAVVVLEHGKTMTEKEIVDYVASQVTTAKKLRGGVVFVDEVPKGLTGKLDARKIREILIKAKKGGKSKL
# FLuc act counter – firefly luciferase counter-screen for stimulation assays | activation factor at 10 µM | 200,000 tested, under 10 active | ATPlite luciferase biochemical, luminescence, 10 min; 0 = ATP-free wells, 1 = DMSO control | P08659;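 active means luciferase activation factor, scaled between plate controls, of at least 2 with compound at 10 µM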
#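 System: cell-free luciferase reagent; medium: PBS as buffer for the ATP substrate; doses: test compounds dosed from 2 mM stocks in 100% DMSO; incubation: 10 min, room temperature; measured by: luminescence from luciferase reaction; read-out: luciferase activation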
# PPC-1+TRAIL kill – compounds killing PPC-1 cancer cells with TRAIL present (potentiator screen, no TRAIL-free arm); PPC-1 cells + TRAIL, ATPLite viability luminescence; cell killing (% activity), % at 4 µM or 5 µM; 0.41% of 220,000 active; AID 1443;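 active means cell killing above 50% in the first pass at 4 µM, then a duplicate retest at 5 µM averaging 50% or more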;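 further: plate controls were cells with TRAIL plus DMSO for no effect and medium-only wells lacking cells for full effect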
# PKD1 kinase inh – inhibitors of human PKD1 kinase; Q15139; PKD1 kinase fluorescence polarization assay; 0.056% of 200,000 active; inhibition, % (test concentration not listed); in the data active means inhibition above about 50%
# Numbers without * were called inactive; / = not tested or not shown.
SMILES,TRAIL sens C8,Wee1 stabilizer,FLuc inh counter,FLuc act counter,PPC-1+TRAIL kill,PKD1 kinase inh
CCOc1ccc2nc(NC(=O)c3cnc(C)cn3)sc2c1,25,1,15,0.8,20,-4
CC1=C(C(=O)N2CCOCC2)C(c2cccc3ccccc23)NC(=S)N1 (stereo not given),-10,11*,6,0.9,26,-8
O=C(N/N=C/c1cccc(OC2CSC2)c1)c1ccccc1O,16,-1,34,0.7,27,-15
COC(=O)c1cc(CSc2nc3ccccc3[nH]2)oc1C,20,-2,53*,0.5,20,3
COc1cccc(N2CC(C(=O)Nc3nnc(SCC(=O)Nc4ccc(NC(C)=O)cc4)s3)CC2=O)c1 (stereo not given),-17,/,/,/,/,/
Cc1ccc(Nc2nc(C(=O)N3CCC(C(=O)N4CCN(C)CC4)CC3)cs2)cc1,0,2,-9,1.1,4,8
Cc1ccc(NC(=O)c2ccccc2OCC(=O)c2ccccc2)cc1,-8,0,5,1,-4,5
O=C1NC(=O)/C(=C/c2ccccn2)S1,-11,-2,/,/,4,/
CC(C)(C)OC(=O)C[C@H]1C/C=C\C[C@@H](CC(=O)NCCO)C(=O)NCCOC1=O,12,/,/,/,/,/
Cc1ccccc1OCC(=O)Nc1ccccc1-c1ccccc1,2,/,/,/,/,/
Cc1cccc(C)c1-n1nnnc1C(c1ccnc2ccccc12)N1CCOCC1 (stereo not given),9,/,/,/,/,/
CC(NC(=O)CCNC(=O)c1ccc(Br)cc1)c1ccc(-n2ccnc2)cc1 (stereo not given),-1,/,/,/,/,/
Cc1c(C(=O)Nc2nc3ccccc3[nH]2)oc2ccccc12,42,4,53*,0.5,16,6
CN(CCC(=O)Nc1ccc2c(c1)OCO2)Cc1ccccc1,5,10*,0,1,15,0
CSc1ncccc1C(=O)OCC(=O)N(C)c1c(N)n(Cc2ccccc2)c(=O)[nH]c1=O,-8,/,/,/,/,/
COC(=O)CCCn1cc(CN2CC(N3CCN(C)CC3)CS2(=O)=O)nn1 (stereo not given),13,/,/,/,/,/
O=C1c2ccccc2C(=O)N1CNc1ccccc1,-2,14*,-7,1.1,5,1
O=c1c2c(nc3cc(-c4ccc(Br)cc4)[nH]n13)CCCC2,43,1,58*,0.4,/,-3
O=c1c2ccccc2c(=O)n(-c2ccccc2)n1-c1ccccc1,3,/,/,/,/,/
Cc1ccc(N2Cc3ccccc3C2=O)cc1,58*,/,/,/,/,/
COc1ccc2nc(NC(=O)CSc3nnc(-c4ccoc4C)n3C)sc2c1,13,6,60*,0.4,24,1
CCc1n[n+](CC(=O)c2ccccc2)c(N)s1,59*,2,70*,0.3,65*,-3
COc1cc(C=O)ccc1OCc1ccc(Cl)nc1,5,6,59*,0.4,1,-8
Cc1cc(N(C)C)ccc1N=Nc1ccc(N)cc1,45,/,/,/,/,/
N/C(=N\OC(=O)c1ccco1)c1cccc([N+](=O)[O-])c1,-1,0,39,0.6,9,-7
SMILES,TRAIL sens C8,Wee1 stabilizer,FLuc inh counter,FLuc act counter,PPC-1+TRAIL kill,PKD1 kinase inh
Cc1cc(C)c(C)c(S(=O)(=O)N2CCN(C(=O)C3CCC3)CC2)c1C,13,/,/,/,/,/
O=c1cc(-c2c(F)c(F)c(F)c(F)c2F)oc2ccccc12,77*,5,-4,1,-2,-2
CCOc1ccc(NC(=O)CN2CCN(CC(=O)Nc3cc(OC)cc(OC)c3)CC2)cc1,-4,13*,-7,1.1,14,1
Cc1cnc(NC(=O)CCNC(=O)c2ccc([N+](=O)[O-])cc2)s1,-11,-2,-8,1.1,18,5
Cc1nnsc1C(=O)NNc1c(Cl)cccc1Cl,-9,9.0*,/,/,-13,/
Cc1cc2nc(-c3ccccn3)c(-c3ccccn3)nc2cc1C,38,9.3*,/,/,35,/
Cc1sc(NC(=O)C2CCCCC2C(=O)O)c(C(N)=O)c1-c1ccccc1 (stereo not given),30,2,55*,0.5,15,-3
Cc1ccc(NC(=O)COC(=O)Cc2csc(-c3cccc(F)c3)n2)cc1C,-9,3,-2,1,23,8
C/C(=N/OC(=O)c1cccc(Cl)c1)c1nccs1,1,1,55*,0.5,14,2
CCOC(=O)COc1cc(N)c(Cl)cc1Cl,-1,13*,2,1,11,-2
CCN1CCN(c2ccc(S(=O)(=O)N3CCCCC3)cc2NC(=O)c2ccccc2)CC1,21,/,/,/,/,/
